One test addresses T1, Nitric oxide synthase 3 (Homo sapiens, UniProt P29474).
T1 sequence (P29474 whole entry): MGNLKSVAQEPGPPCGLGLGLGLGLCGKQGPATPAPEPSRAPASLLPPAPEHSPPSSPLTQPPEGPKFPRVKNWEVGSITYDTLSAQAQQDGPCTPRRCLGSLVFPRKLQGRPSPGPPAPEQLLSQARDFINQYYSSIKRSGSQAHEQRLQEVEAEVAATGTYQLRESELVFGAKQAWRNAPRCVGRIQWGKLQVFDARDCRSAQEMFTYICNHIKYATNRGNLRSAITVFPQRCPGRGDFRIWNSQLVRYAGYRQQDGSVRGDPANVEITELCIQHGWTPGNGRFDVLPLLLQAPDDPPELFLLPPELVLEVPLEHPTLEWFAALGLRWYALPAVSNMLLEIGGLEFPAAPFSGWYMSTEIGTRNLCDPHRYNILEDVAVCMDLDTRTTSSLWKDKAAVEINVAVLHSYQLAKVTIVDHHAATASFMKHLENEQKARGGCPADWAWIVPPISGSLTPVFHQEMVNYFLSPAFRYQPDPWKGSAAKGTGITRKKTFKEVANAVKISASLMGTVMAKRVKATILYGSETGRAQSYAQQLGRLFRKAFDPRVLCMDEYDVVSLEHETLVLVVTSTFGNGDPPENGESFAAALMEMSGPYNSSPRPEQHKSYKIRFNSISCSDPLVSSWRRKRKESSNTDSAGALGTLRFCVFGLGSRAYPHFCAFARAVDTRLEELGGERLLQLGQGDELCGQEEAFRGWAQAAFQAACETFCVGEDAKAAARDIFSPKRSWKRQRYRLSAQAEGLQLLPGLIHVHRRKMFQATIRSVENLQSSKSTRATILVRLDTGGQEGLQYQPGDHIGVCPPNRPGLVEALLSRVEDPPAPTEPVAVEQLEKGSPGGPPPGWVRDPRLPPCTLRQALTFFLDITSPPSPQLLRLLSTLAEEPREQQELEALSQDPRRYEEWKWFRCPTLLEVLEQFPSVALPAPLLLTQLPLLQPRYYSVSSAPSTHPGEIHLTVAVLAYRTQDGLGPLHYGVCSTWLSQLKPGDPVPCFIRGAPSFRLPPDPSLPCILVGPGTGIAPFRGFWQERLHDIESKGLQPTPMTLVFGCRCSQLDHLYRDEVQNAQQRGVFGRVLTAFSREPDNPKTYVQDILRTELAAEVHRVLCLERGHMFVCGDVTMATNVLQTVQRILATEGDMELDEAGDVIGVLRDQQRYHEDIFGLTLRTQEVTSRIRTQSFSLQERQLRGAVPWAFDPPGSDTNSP
Description: Inhibitory concentration against human endothelial nitric oxide synthase expressed in Sf-9 cells. The method in brief:
(§1)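 Recombinant human NOS isozyme produced in Sf-9 insect cells. Enzyme activity was followed as conversion of [¹⁴C]-L-Arg to [¹⁴C]-L-Cit, and IC50 was calculated from the concentration dependence of inhibition. Inhibitors were tested up to 1 mM.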

Test [1] concerns the target Nitric oxide synthase, inducible (Homo sapiens, UniProt P35228). The experiment in a line: Inhibitory concentration against human inducible nitric oxide synthase expressed in Sf-9 cells. The method in brief: as §1
The target in a further test is Nitric oxide synthase 1 (Homo sapiens, UniProt P29475). Description: Inhibitory concentration against human neuronal nitric oxide synthase expressed in Sf-9 cells. The method in brief: as §1
Nitric oxide synthase 1, sequence (P29475 whole entry): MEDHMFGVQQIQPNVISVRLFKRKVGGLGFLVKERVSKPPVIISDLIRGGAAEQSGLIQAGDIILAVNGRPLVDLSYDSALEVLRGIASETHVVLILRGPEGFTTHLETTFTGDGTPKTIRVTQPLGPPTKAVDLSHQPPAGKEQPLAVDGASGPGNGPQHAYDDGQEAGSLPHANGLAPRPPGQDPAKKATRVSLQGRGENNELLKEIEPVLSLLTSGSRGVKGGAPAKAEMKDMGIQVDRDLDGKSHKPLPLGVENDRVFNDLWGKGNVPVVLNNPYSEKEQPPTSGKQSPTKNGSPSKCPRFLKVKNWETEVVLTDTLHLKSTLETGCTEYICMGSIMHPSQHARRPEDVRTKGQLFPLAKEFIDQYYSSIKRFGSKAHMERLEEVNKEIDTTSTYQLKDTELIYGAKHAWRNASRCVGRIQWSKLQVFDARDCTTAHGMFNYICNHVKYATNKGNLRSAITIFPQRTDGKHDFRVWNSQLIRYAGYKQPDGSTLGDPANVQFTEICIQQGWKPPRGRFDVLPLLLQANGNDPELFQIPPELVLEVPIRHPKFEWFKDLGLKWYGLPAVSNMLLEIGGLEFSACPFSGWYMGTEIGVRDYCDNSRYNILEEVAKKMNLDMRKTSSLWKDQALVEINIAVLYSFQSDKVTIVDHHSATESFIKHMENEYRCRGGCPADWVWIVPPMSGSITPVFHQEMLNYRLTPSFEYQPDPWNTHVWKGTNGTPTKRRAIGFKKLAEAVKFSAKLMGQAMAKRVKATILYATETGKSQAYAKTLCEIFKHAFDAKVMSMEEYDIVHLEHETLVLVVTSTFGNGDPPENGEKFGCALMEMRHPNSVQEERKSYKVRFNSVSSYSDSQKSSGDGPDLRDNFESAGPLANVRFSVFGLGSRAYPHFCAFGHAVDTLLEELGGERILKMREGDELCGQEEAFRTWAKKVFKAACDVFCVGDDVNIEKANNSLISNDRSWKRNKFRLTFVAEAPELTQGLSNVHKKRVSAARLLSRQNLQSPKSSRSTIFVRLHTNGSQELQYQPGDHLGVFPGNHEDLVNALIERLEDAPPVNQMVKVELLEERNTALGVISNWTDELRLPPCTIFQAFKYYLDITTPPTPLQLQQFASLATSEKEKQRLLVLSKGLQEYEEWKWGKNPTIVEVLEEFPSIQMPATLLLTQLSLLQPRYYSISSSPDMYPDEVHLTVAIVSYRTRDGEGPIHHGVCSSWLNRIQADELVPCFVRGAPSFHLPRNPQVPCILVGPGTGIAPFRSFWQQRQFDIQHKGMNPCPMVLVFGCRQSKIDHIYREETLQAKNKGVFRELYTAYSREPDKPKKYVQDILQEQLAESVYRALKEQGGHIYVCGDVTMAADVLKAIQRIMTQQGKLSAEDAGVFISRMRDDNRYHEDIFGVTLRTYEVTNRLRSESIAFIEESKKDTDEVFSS

Structures are written as SMILES.

The values below come from ChEMBL document CHEMBL1139597, “Evaluation of 3-substituted arginine analogs as selective inhibitors of human nitric oxide synthase isozymes” (Bioorg Med Chem Lett, 2005).

Nitric oxide synthase, inducible, sequence (P35228 whole entry): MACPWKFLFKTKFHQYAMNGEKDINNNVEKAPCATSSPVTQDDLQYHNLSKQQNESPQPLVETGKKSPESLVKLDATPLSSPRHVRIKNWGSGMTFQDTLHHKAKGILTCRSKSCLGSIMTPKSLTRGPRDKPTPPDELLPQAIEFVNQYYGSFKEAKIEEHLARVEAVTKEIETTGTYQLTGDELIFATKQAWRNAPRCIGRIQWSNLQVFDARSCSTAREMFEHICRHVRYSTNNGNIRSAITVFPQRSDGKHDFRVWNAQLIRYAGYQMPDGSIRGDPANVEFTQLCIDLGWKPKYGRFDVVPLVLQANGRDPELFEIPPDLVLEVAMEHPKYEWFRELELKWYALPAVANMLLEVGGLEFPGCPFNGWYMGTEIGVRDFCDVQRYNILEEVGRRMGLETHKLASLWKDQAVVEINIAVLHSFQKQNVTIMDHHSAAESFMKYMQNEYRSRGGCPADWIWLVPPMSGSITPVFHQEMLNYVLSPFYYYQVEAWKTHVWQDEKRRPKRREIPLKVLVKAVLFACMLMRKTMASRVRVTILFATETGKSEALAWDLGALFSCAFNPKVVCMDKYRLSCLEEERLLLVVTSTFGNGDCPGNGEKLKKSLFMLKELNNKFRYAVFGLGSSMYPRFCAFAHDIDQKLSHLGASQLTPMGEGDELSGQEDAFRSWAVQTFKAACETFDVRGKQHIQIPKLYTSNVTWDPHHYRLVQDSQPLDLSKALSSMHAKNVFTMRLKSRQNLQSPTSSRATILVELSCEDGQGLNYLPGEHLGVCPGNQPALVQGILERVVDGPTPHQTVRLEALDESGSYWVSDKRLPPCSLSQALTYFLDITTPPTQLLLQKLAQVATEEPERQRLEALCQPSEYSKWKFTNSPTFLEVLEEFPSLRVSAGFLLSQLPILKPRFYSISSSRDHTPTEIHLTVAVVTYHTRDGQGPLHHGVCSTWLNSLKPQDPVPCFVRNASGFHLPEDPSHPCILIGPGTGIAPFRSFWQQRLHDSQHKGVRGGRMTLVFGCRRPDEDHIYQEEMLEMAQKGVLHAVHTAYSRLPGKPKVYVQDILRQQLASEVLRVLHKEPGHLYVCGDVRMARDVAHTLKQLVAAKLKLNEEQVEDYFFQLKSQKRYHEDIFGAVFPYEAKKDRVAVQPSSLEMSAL

As for `CCC[C@@H](CCN=C(N)SC)[C@H](N)C(=O)O`, the IC50 at Nitric oxide synthase 3 is above 1000 µM; in test [1], 370 µM; against Nitric oxide synthase 1, 500 µM.

As to `CSC(=N)NCCC[C@H](N)C(=O)N[C@@H](Cc1ccccc1)C(=O)O`, the half-inhibitory concentration (IC50) is above 1000 µM against Nitric oxide synthase 3, 3.9 µM in test [1] and 36 µM against Nitric oxide synthase 1.

For the compound `CC(=N)NCCC[C@H](N)C(=O)O` [L-NIO], the concentration for half-maximal inhibition (IC50) on Nitric oxide synthase 3 was 6 µM; in test [1], 4 µM.

For the compound `CC(=N)NCC[C@@H](C)[C@H](N)C(=O)O`, the IC50 (against Nitric oxide synthase 3; in test [1]; against Nitric oxide synthase 1) was above 1000 µM each time.

By IC50 is commonly meant the point on the concentration scale where inhibition reaches its midpoint. Low readings indicate higher potency, high ones lower potency.
